# Experimental data published in ChEMBL document CHEMBL1240413, “Synthesis and evaluation of vinyl sulfones as caspase-3 inhibitors. A structure-activity study” (Eur J Med Chem, 2010).
# Target: T1, Caspase-3 (Homo sapiens, UniProt P42574)
# T1 sequence (P42574 whole entry): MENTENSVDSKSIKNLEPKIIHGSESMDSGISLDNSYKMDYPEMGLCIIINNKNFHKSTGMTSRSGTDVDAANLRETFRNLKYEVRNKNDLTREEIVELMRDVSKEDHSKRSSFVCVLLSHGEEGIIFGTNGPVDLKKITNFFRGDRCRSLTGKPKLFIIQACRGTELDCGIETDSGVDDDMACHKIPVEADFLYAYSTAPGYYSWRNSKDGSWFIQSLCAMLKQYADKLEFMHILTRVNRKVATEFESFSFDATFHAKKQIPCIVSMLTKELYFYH
# Experiment: Inhibition of human recombinant caspase 3 assessed as fluorescent 7-amido-4-methylcoumarin release
row,IC50 [µM],SMILES
1,453,O=C(O)C[C@@H](/C=C/S(=O)(=O)c1ccccc1)NC(=O)OCc1ccccc1
2,435,CS(=O)(=O)/C=C/[C@H](CC(=O)O)NC(=O)OCc1ccccc1

# Second part, the molecule before the results:
row,SMILES,IC50 [µM]
1,C[C@H](NC(=O)OCc1ccccc1)C(=O)N[C@H](/C=C/S(=O)(=O)c1ccccc1)CC(=O)O,343
2,CC(C)[C@H](NC(=O)OCc1ccccc1)C(=O)N[C@H](/C=C/S(=O)(=O)c1ccccc1)CC(=O)O,388
3,C[C@H](NC(=O)OCc1ccccc1)C(=O)N[C@H](/C=C/S(C)(=O)=O)CC(=O)O,656
4,CC(C)[C@H](NC(=O)OCc1ccccc1)C(=O)N[C@H](/C=C/S(C)(=O)=O)CC(=O)O,133

# Target: T2, Caspase-7 (Homo sapiens, UniProt P55210)
# T2 sequence (P55210 whole entry): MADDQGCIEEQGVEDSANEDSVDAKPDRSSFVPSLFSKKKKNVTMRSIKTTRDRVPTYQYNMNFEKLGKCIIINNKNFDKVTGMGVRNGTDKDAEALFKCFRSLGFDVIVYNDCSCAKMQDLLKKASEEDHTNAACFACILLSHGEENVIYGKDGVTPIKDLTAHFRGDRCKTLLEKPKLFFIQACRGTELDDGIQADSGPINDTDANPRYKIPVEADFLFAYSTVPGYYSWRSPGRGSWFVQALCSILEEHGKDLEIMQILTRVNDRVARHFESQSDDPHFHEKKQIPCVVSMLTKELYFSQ
# Experiment: Inhibition of human recombinant caspase 7 assessed as fluorescent 7-amido-4-methylcoumarin release
# Procedure, shortened: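 Recombinant human caspase-7, 1 U per well final, was mixed with inhibitor at various concentrations in 20 mM HEPES, 2 mM EDTA, 0.1% CHAPS, 5 mM DTT, pH 7.4. The reaction was started by adding Ac-DEVD-AMC substrate, with a stock of 2 mM in DMSO. AMC release was followed continuously at 37 °C (ex 360, em 460 nm), and IC50 was determined.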
row,IC50 [µM],SMILES
1,> 200,CS(=O)(=O)/C=C/[C@H](CC(=O)O)NC(=O)OCC1c2ccccc2-c2ccccc21
2,> 200,CC[C@H](C)[C@H](NC(=O)OCc1ccccc1)C(=O)N[C@H](/C=C/S(=O)(=O)c1ccccc1)CC(=O)O
3,> 200,CC(C)[C@H](NC(=O)OCC1c2ccccc2-c2ccccc21)C(=O)N[C@H](/C=C/S(C)(=O)=O)CC(=O)O
4,0.0591,CC(=O)N[C@@H](CC(=O)O)C(=O)N[C@@H](CCC(=O)O)C(=O)N[C@H](C(=O)N[C@H](C=O)CC(=O)O)C(C)C

# The next lines start with the molecule.
row,SMILES,IC50 [µM]
1,O=C(O)C[C@@H](/C=C/S(=O)(=O)c1ccccc1)NC(=O)OCC1c2ccccc2-c2ccccc21,> 200
2,CC(C)[C@H](NC(=O)OCc1ccccc1)C(=O)N[C@H](/C=C/S(C)(=O)=O)CC(=O)O,> 200
3,CC[C@H](C)[C@H](NC(=O)OCc1ccccc1)C(=O)N[C@H](/C=C/S(C)(=O)=O)CC(=O)O,> 200
4,CC(C)[C@H](NC(=O)OCC1c2ccccc2-c2ccccc21)C(=O)N[C@H](/C=C/S(=O)(=O)c1ccccc1)CC(=O)O,> 200
